These results are taken from ChEMBL document CHEMBL5036331 (J Med Chem, 2021).

Series [1] in a line: Aqueous solubility of the compound at pH 4 for 24 hrs by HPLC-MS/MS. Format: physicochemical.
For series [2], the system named is MOLM-13. The series is described as follows: Antitumor activity against human MOLM-13 cells xenografted in AML mouse model assessed as tumor volume by measuring T/C ratio at 15 mg/kg, iv qd. The class given is functional. In short, it runs like this:
(§1)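 Nude mouse MOLM-13 AML xenograft. Compound dosed iv on the stated schedule, starting 5 days after tumor cell inoculation. Tumor volumes were followed. T/C ratio was taken from mean tumor volumes at the time point when the vehicle group was sacrificed, with significance tested against vehicle controls.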

Series [3] in a line: Half life in Wistar-Han rat blood at 0.3 to 0.5 mg/kg, iv measured upto 24 hrs by HPLC with LC-MS/MS. The class given is ADME, organism-based. Particulars: dose 0.3-0.5 mg/kg.
A short description of series [4]: Clearance in Wistar-Han rat blood at 0.3 to 0.5 mg/kg, iv measured upto 24 hrs by HPLC with LC-MS/MS. The class given is ADME, organism-based. The conditions noted are these: dose 0.3-0.5 mg/kg.
The nature of series [5]: Volume of distribution at steady state in Wistar-Han rat blood at 0.3 to 0.5 mg/kg, iv measured upto 24 hrs by HPLC with LC-MS/MS. The class given is ADME, organism-based. Particulars: dose 0.3-0.5 mg/kg, read-out: Vdss.
Series [6] can be described thus: Apparent permeability of the compound across apical side to basolateral side in human CaCo-2 cells at 2 uM incubated for 2 hrs. The class given is ADME, cell-based. In outline: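 Caco-2 monolayers with TEER of at least 400 Ω·cm². Compound (predissolved in DMSO) added apically or basolaterally at a final 2 μM and incubated 2 h at 37 °C, in triplicate. Both compartments were sampled before and after, MeOH-precipitated and analysed by LC–MS/MS. Papp = (Vr/P0)(1/S)(P2/t).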
For orientation: Caco-2 cells form a polarised layer with tight junctions and transporters.

The nature of series [7]: Clearance in Wistar-Han rat hepatocytes at 1 uM measured for 2 to 90 mins by LC-MS/MS. The class given is ADME, cell-based, Hepatocyte. The conditions noted are these: 1 µM, time 2-90 min.
Series [8] relates to MOLM-13. The series is described as follows: Antitumor activity against human MOLM-13 cells xenografted in AML mouse model assessed as tumor volume by measuring T/C ratio at 35 mg/kg, iv administered once in 3 days. Particulars: time 3 day. Format: functional. In outline: as §1
The subject of series [9] is MOLM-13. In words: Antitumor activity against human MOLM-13 cells xenografted in AML mouse model assessed as tumor volume by measuring T/C ratio at 65 mg/kg, iv administered once in 5 days. The class given is functional. The conditions noted are these: time 5 day. In outline:
as §1

Series [10] is described as follows: Clearance in Wistar-Han rat Liver microsomes at 1 uM measured for 2 to 90 mins by LC-MS/MS. The class given is ADME, Microsome. The conditions noted are these: time 2-90 min.

By solubility is commonly meant how much of the substance goes into solution per volume. The half-life is the time in which the quantity being followed falls by half. By clearance is commonly meant a measure of how efficiently the substance is removed, as volume per time. Low readings indicate inefficient removal, high ones efficient removal. Broadly, the Papp A→B is how fast a substance crosses the layer from the apical side.

Converted amounts (≈) assume the structure as drawn.

For `COc1cc(F)ccc1-c1nc(Nc2cc(F)cc(CS(C)(=N)=O)c2)ncc1F` (stereo in doubt), the solubility at 24 h in [1] stood at 30 µg/mL (≈ 71 µM). Also, the values for the T/C with MOLM-13 [2], in the series on MOLM-13 [8] and in the series with MOLM-13 [9] were 0.26, 0.26 and 0.34, respectively. Also, the half-life in series [3] was 1 h. The same compound had a clearance in series [4] of 21.7 mL/min/kg. Besides, in [5], the Vd is 1.6 L/kg. The Papp A→B at 2 h, 2 µM in series [6] turned out to be 16.8 ×10⁻⁶ cm/s. The CLH in [7] is 31.7 mL/min/kg; in [10], 26.7 mL/min/kg.
